# Article PMC5598522 (Toxicology Reports, 2014)
# What was measured:
# dopamine D4.2 receptor = molecular target: T1, dopamine D4.2 receptor (Homo sapiens, UniProt P21917, DEL265-296); assay: Dopamine D4.2 receptor radioligand binding; conditions: 10 μM, human recombinant CHO-K1 cells
# T1 sequence (P21917 with tags, fused parts or gaps DEL265-296): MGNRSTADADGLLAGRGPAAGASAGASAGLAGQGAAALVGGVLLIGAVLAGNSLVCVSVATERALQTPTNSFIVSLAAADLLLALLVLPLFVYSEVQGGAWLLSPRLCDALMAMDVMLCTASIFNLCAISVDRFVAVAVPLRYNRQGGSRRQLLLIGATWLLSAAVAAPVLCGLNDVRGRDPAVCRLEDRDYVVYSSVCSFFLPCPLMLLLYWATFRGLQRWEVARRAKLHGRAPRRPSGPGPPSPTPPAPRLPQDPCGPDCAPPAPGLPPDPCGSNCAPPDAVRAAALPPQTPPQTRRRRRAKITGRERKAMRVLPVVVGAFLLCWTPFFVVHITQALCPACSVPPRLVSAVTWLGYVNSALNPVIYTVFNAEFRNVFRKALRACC
# Method in brief: (§1)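 Human recombinant receptors expressed in CHO cells (D1, D2L) or CHO-K1 cells (D4.2) were used in radioligand binding assays with [3H]SCH-23390 (D1), [3H]spiperone (D2L) or [3H]dopamine (D4.2). The test compound or its metabolite was tested at a single concentration of 10 μM. Results are expressed as percent inhibition of specific binding.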
# [1] = system: estradiol-induced prolactin release; assay: Ovariectomized rat estradiol-induced prolactin release; format: in vivo; conditions: ovariectomized female rats, 180 mg/kg/day
# Method in brief: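 Female Han Wistar rats (350–375 g) were ovariectomized and given jugular and femoral vein catheters, then recovered 7–14 days. Test compound (180 mg/kg/day) or vehicle (1% sodium CMC in 0.1% polysorbate 80) was given orally for 4 days (n = 10/group). On Day 4, estradiol (2 μg/rat) was given IV 1 h post-dose. Remote femoral blood was sampled to 5 h. Plasma prolactin was measured by ELISA. Baseline-subtracted AUC was log-transformed and compared by t-test.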
# [2] = Rat free systemic exposure in carcinogenicity study; format: in vivo
# Method in brief: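 Satellite carcinogenicity rats (10 per sex per dose) dosed orally at 20, 60 or 180/120 mg/kg/day. Heparinised blood taken on Days 1 and 3 and in Weeks 26 and 52, at 2–24 h post-dose (3 rats per sex per time point). Analysed by protein precipitation and LC-MS/MS.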
# platelet aggregation = conditions: humans, 100 mg b.i.d., at 4, 12 and 24 h; cited from earlier work
# dopamine D2L receptor = dopamine D2L receptor (Homo sapiens, UniProt P14416); assay: Dopamine D2L receptor radioligand binding; conditions: 10 μM, human recombinant CHO cells
# Chain of dopamine D2L receptor (P14416 whole entry): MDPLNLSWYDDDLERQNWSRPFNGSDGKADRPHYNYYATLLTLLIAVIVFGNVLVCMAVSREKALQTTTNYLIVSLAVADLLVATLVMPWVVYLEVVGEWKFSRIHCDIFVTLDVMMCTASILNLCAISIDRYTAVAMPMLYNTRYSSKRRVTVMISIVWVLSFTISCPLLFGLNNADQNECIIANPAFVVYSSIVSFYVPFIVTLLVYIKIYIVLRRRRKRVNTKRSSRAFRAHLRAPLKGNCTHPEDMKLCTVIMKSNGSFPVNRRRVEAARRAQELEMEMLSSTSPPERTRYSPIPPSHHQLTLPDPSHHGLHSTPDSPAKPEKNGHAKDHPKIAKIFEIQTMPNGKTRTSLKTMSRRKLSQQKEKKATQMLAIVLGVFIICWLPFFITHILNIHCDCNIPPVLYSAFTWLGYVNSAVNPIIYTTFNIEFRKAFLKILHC
# Method in brief: as §1
# [3] = Exposure in rat micronucleus in vivo assay; conditions: Alderly Park (Wistar derived), 2000 mg/kg
# [4] = Body weight and food consumption in rat 2 year carcinogenicity study; format: in vivo
# Method in brief: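 Seven-week-old Wistar Han rats, 50 per sex per group, gavaged daily for 2 years with 0, 20, 60 or 180 (female)/120 (male) mg/kg/day. Vehicle was 1% carboxymethylcellulose with 0.1% polysorbate 80 (w/v) at 5 mL/kg. Body weights taken pretreatment, daily to Week 13, then weekly. Analysis by Hartley's jackknifed F-max test and Fisher's F-protected t-test.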
# Protein binding, rat = format: in vitro ADME
# [5] = Human free systemic Cmax in clinical studies; format: in vivo; conditions: based on 99.2% protein binding
# [6] = system: L5178Y/TK + 1 mouse lymphoma cells; assay: Mouse lymphoma in vitro assay; format: cell-based
# Method in brief: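 Genotoxicity screens. Ames: Salmonella strains exposed to 3–3000 μg/plate with and without metabolic activation; read-out was reverse-mutation frequency. Mouse lymphoma: L5178Y/TK+ cells treated for 4 h with S9 (15.7–41.8 μg/mL), for 4 h without S9 (5.23–15.7 μg/mL), and for 24 h without S9; read-out was clone number. Micronucleus: male and female Alderly Park rats given 2000 mg/kg; micronuclei scored 24 or 48 h post-dose.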
compound,measurement,setting,value
CCCSc1nc(N[C@@H]2C[C@H]2c2ccc(F)c(F)c2)c2nnn([C@@H]3C[C@H](OCCO)[C@@H](O)[C@H]3O)c2n1 [Ticagrelor],Inhibition of radioligand binding at the D4.2 receptor,dopamine D4.2 receptor,neither Ticagrelor nor metabolite caused inhibition
same,Effect on estradiol-induced prolactin release,[1],all but completely blocked the estradiol-induced prolactin release
same,Rat free systemic exposure maximal concentration (Cmax),"[2]; high dose group, based on 99.0% protein binding",502 nM
same,Rat free systemic exposure Cmax,[2]; low dose group,43 nM
same,Rat free systemic exposure Cmax,[2]; mid dose group,157 nM
same,Inhibition of platelet aggregation,platelet aggregation,greater than 90%
same,Inhibition of radioligand binding at the D2L receptor,dopamine D2L receptor,neither Ticagrelor nor metabolite caused inhibition
same,AUC,[3]; female,1140 to 1360 µg·h/mL
same,Cmax,[3]; female,45000 to 53000 ng/mL
same,AUC,[3]; male,794 to 1240 µg·h/mL
same,Body weight lower than the control group by the end of study,"[4]; female rats, 180 mg/kg/day",approximately 20%
same,Food consumption,"[4]; female rats, 180 mg/kg/day",significantly decreased food consumption in 10 out of the last 14 measurements
same,Food consumption,[4]; male rats,no consistent food consumption differences
same,Body weight difference from the control group at the end of the study,"[4]; male rats, high dose group (120 mg/kg/day)",≤ 10%
same,fraction unbound,"Protein binding, rat",0.01
same,Human free systemic Cmax,[5],12 nM
same,Mouse lymphoma in vitro: Conclusion,[6],Negative
same,Mouse lymphoma in vitro: Results,"[6]; 15.7–41.8 μg/mL (4 h + S9), 5.23–15.7 μg/mL (4 h − S9), 15.7–36.6 (24 h − S9)",No increased number of clones associated with treatment
